From ChEMBL document CHEMBL1949668, “Synthesis of new α aminophosphonate system bearing Indazole moiety and their biological activity” (2012)

Experiments:
Klebsiella pneumoniae = assay: Antibacterial activity Klebsiella pneumoniae at 40 ug/disc after 24 hrs by agar disc diffusion method; format: functional; settings: for zone of inhibition at 40 µg/disc: read-out: IZ
Summary of the method: (§1)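 Agar disc diffusion. Strains were grown in Mueller Hinton broth for 18–24 h at 37 °C. The bacterial suspension was spread on Mueller Hinton agar, and dried loaded discs were placed on it once the plates were dry. Gentamycin and […] reference discs carried 40 mcg/disc from 1 mg/ml solutions. Plates were incubated 24 h at 37 °C, and clear inhibition zones were measured in mm.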

Escherichia coli = assay: Antibacterial activity Escherichia coli at 40 ug/disc after 24 hrs by agar disc diffusion method; format: functional; settings: read-out: IZ; summary of the method: as §1
Staphylococcus aureus = assay: Antibacterial activity Staphylococcus aureus at 40 ug/disc after 24 hrs by agar disc diffusion method; format: functional; settings: read-out: IZ; summary of the method: as §1
Bacillus subtilis = assay: Antibacterial activity Bacillus subtilis at 40 ug/disc after 24 hrs by agar disc diffusion method; format: functional; settings: for zone of inhibition at 40 µg/disc: read-out: IZ; summary of the method: as §1
Salmonella typhimurium = assay: Antibacterial activity Salmonella Typhimurium at 40 ug/disc after 24 hrs by agar disc diffusion method; format: functional, Salmonella enterica subsp. enterica serovar Typhimurium; settings: for zone of inhibition at 40 µg/disc: Salmonella enterica, read-out: IZ; summary of the method: as §1
Pseudomonas aeruginosa = assay: Antibacterial activity Pseudomonas aeruginosa at 40 ug/disc after 24 hrs by agar disc diffusion method; format: functional; settings: read-out: IZ; summary of the method: as §1

Compound	zone of inhibition at 40 µg/disc (Klebsiella pneumoniae)	zone of inhibition at 40 µg/disc (Escherichia coli)	zone of inhibition at 40 µg/disc (Staphylococcus aureus)	zone of inhibition at 40 µg/disc (Bacillus subtilis)	zone of inhibition at 40 µg/disc (Salmonella typhimurium)	zone of inhibition at 40 µg/disc (Pseudomonas aeruginosa)	inhibition zone (IZ) (Klebsiella pneumoniae)	inhibition zone (IZ) (Bacillus subtilis)	inhibition zone (IZ) (Salmonella typhimurium; Salmonella enterica subsp. enterica serovar Typhimurium)
CCOP(=O)(OCC)C(NNC(=O)c1nn(C)c2ccccc12)c1ccccc1Br (stereo not drawn)	2 mm	1 mm	1 mm	7 mm	3 mm	4 mm			
CCOP(=O)(OCC)C(NNC(=O)c1nn(C)c2ccccc12)c1ccccc1 (stereo not drawn)	3 mm	0 mm	2 mm	5 mm	2 mm	1 mm			
CCOP(=O)(OCC)C(NNC(=O)c1nn(C)c2ccccc12)c1cccc(F)c1 (stereo not drawn)	8 mm	5 mm	3 mm	4 mm	4 mm	7 mm			
GENTAMICIN							13 mm	15 mm	11 mm
NC[C@H]1O[C@H](O[C@H]2[C@H](O)[C@@H](O[C@H]3O[C@H](CO)[C@@H](O)[C@H](N)[C@H]3O)[C@H](N)C[C@@H]2N)[C@H](O)[C@@H](O)[C@@H]1O [KANAMYCIN]	18 mm	13 mm	9 mm	15 mm	14 mm	21 mm			
CCOP(=O)(OCC)C(NNC(=O)c1nn(C)c2ccccc12)c1ccc(C(F)(F)F)cc1 (stereo not drawn)	7 mm	3 mm	5 mm	4 mm	5 mm	6 mm			
